Hep lipid drop: inhibitors of hepatocyte lipid droplet formation, primary screen, imaging, high-throughput imaging, BODIPY stain | AML12 mouse hepatocytes, oleate lipid droplets | inhibition, % at 6.5 µM | AID 1656, 2009 | 240,000 tested, 0.4% active;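 active means lipid droplet intensity inhibited by at least 50%, with more than 500 cells counted; inconclusive means wells with under 300 cells, treated as cytotoxic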
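Assay system: AML12 mouse liver cells | Compound: 6.5 µM single-point dosing | Schedule: Overnight exposure | Technique: Fluorescence imaging, 20x objective, two fields per well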
T cruzi repl: inhibitors of intracellular T. cruzi growth, primary screen, luminescence, NIH3T3 host cells | T. cruzi beta-gal in NIH3T3, 90 h | inhibition, % (test concentration not listed) | 300,000 tested, 1.4% active;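 active means mean inhibition across valid replicates above about 55%, limit read from the data; inconclusive means mean below that limit but half or more replicates reach it; inactive means mean below it, under half of replicates reach it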;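 further: signal also drops with host cell toxicity which is not excluded here; 0% = plate median of DMSO wells and 100% = zero luminescence signal; higher percent means less beta-gal luminescence so fewer parasites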
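Incubation – ≥90 h infection period, 3 h prior cell attachment · System – NIH/3T3 fibroblasts plus reporter T. cruzi · Doses – compound pinned at 50 nL/well, DMSO · Read-out basis – percent inhibition of parasite-derived β-gal signal · Signal – luminescent β-galactosidase signal after 60 min lysis · Also added – 5000 T. cruzi trypomastigotes/well · Medium – Low-serum DMEM with 2% FBS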
MPTP inh: mitochondrial permeability transition pore inhibitors, primary screen, biochemical, isolated mouse mitochondria, absorbance. AID 602449, 2012. inhibition, % at 10 µM. 360,000 tested, 1.4% active. Ca2+ swelling absorbance, 30 min;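 active means inhibition of 50% or more, scaled per plate between neutral and stimulator controls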;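 further: 0% = DMSO wells given calcium and 100% = 1 mM EGTA wells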
Lmaj promast: Leishmania major promastigote growth inhibition, primary screen; Leishmania major promastigotes, resazurin fluorescence viability; inhibition, % at 10 µM; AID 1063, 2008; 200,000 tested, 9% active; in the data active means inhibition above about 50%;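 further: promastigotes grown with compound for 44 hours at 28 °C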
Redox H2O2 prof: compounds producing H2O2 with reducing agent – biochemical, NIH compound library profiling, artefact control for MLSCN library redox annotation, primary screen. DTT-dependent redox cycling H2O2, phenol red/HRP absorbance; 100% = 100 µM peroxide control, 0% = buffer. activation, % at 10 µM. 200,000 tested, 0.03% active. AID 878, 2007;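 active means activation of at least 50% relative to the plate's high and low controls in the primary single-dose screen; inactive means activation below 50%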;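 further: compound incubated with DTT at 0.8 mM final as the reducing agent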
Numbers without * were called inactive; u = inconclusive; x = not tested or not shown. Many of the other results were omitted from the sample, so hits are more common in it than they were.

SMILES	Hep lipid drop	T cruzi repl	MPTP inh	Lmaj promast	Redox H2O2 prof
COC(=O)c1ccc(OCCCCN(C)Cc2ccccc2)cc1	-3	41	1	x	x
OCCNCc1ccc(-c2ccccc2)cc1	4	12	1	63*	0
Cc1ccc(NC(=O)CSc2nnc(Cc3cccn3C)n2-c2ccc(F)cc2)c(C)c1	x	3	-1	62*	-3
CCn1c(SCc2nnc(-c3ccccc3)o2)nnc1-c1ccc(S(=O)(=O)N2CCCC2)cc1	-6	-5	8	99*	0
O=C(NCc1ccccn1)C1CCN(C2CCN(Cc3cccc(F)c3)CC2)CC1	x	x	0	x	x
Cc1ccc(S(=O)(=O)N2CCOCC2)cc1NC(=O)CNCC1CCCCC1	18	26	4	74*	-4
CCc1nnc(SCC(=O)Nc2ccccc2)n1CC1CCCO1 (stereo unspecified)	4	-17	3	x	x
CCN(CC)CCNC1=NCCn2c1cc1cc(OC)ccc12	31	50	3	96*	0
S=C1NC2(CCCCC2)NN1c1ccccc1	2	6	-1	81*	0
CCOc1cc(C2NN=C(c3ccccc3)S2)ccc1OCc1ccccc1Cl (stereo unspecified)	x	7	1	-4	-3
O=[N+]([O-])c1ccc(Sc2nccn2Cc2ccccc2)c([N+](=O)[O-])c1	-37	65*	-2	101*	-7
O=C(Nc1ccc(NC(=O)N2CCN(c3ccccc3O)CC2)cc1)N1CCN(c2ccccc2O)CC1	10	1	0	x	x
CC(C)NC(=S)N/N=C/c1c[nH]c2ccccc12	6	-5	-7	66*	0
O=C(Nc1ccn(Cc2c(F)c(F)cc(F)c2F)n1)c1ccc(COc2ccccc2Cl)cc1	x	63*	0	20	-2
O=C(Cc1ccc(F)cc1)N[C@@H]1c2ccccc2CC[C@H]1OCc1ccccc1	x	x	0	x	x
CCCCCNC(=O)C(c1ccnc2ccccc12)n1c(=O)c(-c2cc3ccccc3[nH]2)nc2ccccc21 (stereo unspecified)	x	x	-1	x	x
O=C(c1ccc([N+](=O)[O-])o1)N1CCN(Cc2ccccc2)CC1	-1	45	0	x	x
Cc1nc(CN2CCCCC2)cc(=O)[nH]1	-7	-11	-3	-9	-2
CCCC(=O)NC(=S)Nc1ccc(N2CCOCC2)c(Cl)c1	4	11	0	60*	-1
Brc1ccccc1OCCCCCN1CCCC1	x	57*	x	98*	-1
COc1ccc(C2CC(c3ccccc3)=NN2C(=O)COC(=O)c2nc3nccc(C)n3n2)cc1 (stereo unspecified)	7	-4	0	-1	0
O=C(Cn1c(C(=O)N2CCN(C3CCCCC3)CC2)cc2sccc21)c1ccccc1	x	76*	-2	81*	0
O=C(O)c1ccc(-c2nc(-c3ccccc3)c(-c3ccccc3)[nH]2)cc1	3	-7	36	89*	-1
Oc1ccc(-c2cn3c(n2)SCC3)cc1O	10	-4	3	98*	0
CCCCNCc1cc(Cl)c(OCCC)c(OCC)c1	15	38	3	90*	1
SMILES	Hep lipid drop	T cruzi repl	MPTP inh	Lmaj promast	Redox H2O2 prof
O=C(c1ccc(S(=O)(=O)Cc2ccccc2Cl)c([N+](=O)[O-])c1)N1CCN(c2ccccn2)CC1	8	-24	-3	89*	0
O=C1NCCCC2c3cc(O)c4ccccc4c3OC12N1CCCCC1 (stereo unspecified)	x	x	x	100*	0
CCOCCCNCc1ccc(OCc2ccccc2C)c(OC)c1	-3	52	-3	98*	0
CN(C(=O)CC(NC(=O)c1ccccc1Cl)c1ccccc1)c1ccccc1 (stereo unspecified)	-13	6	1	x	x
Cc1ccc(S(=O)(=O)N(Cc2ccccc2)c2ccccc2C(=O)NCc2cccnc2)cc1	-29	26	-1	64*	0
CCCCN(C)C(=O)C1CCN(Cc2ccc(OCc3ccccc3)cc2)CC1	6	29	2	61*	1
c1cncc(C(c2nnnn2C2CCCC2)N2CCN(Cc3ccc4c(c3)OCO4)CC2)c1 (stereo unspecified)	x	54	0	91*	0
CCOc1cc(CNc2cccc3[nH]c(C)nc23)ccc1OC	16	8	0	x	x
O=[N+]([O-])c1cccc(-c2ccc3nnc(SCc4cccnc4)n3n2)c1	x	x	1	x	x
Cc1ccccc1CNCc1cccnc1	-2	-6	1	41	0
CCOc1cc(/C=N/NC(=O)CN2CCCCC2)ccc1OCc1cccc(Cl)c1	1	1	-1	97*	-1
O=C(c1nc2ncccn2n1)N1CCN(c2ccccc2)CC1	2	-9	-5	90*	2
CCOc1cc(/C=C(\CC(=O)O)c2nc3ccccc3s2)ccc1OC	0	1	0	98*	-1
CC(OC(=O)C1=COCCO1)C(=O)NC(C)c1ccc(Cl)cc1Cl (stereo unspecified)	x	-4	0	x	x
CSC(=S)N/N=C(\C)c1ccccc1	11	51	-1	100*	0
Cc1oc(-c2ccccc2)cc1C(=O)NC1CCN(Cc2ccccc2)CC1	1	46	2	x	x
FC(F)(F)c1ccc(-c2noc(CN3CCCN(C4CCCCC4)CC3)n2)cc1	-8	37	8	84*	0
Cn1c(SCC(=O)N2CCOCC2)nc2c(c1=O)SCC2	7	-1	-1	x	x
COc1ccc(F)c(CN2CCCC(CO)(Cc3cccc(Cl)c3)C2)c1 (stereo unspecified)	-3	31	2	x	x
CCOC(=O)N1CCN(C(=O)c2ccc(C)c(S(=O)(=O)Nc3ccccc3)c2)CC1	-10	-3	-2	0	1
COc1nc(N/N=C/c2ccc(-c3ccccc3[N+](=O)[O-])o2)nc(N2CCOCC2)n1	1	-12	0	86*	0
O=C(NNS(=O)(=O)c1ccccc1F)c1sccc1-n1cccc1	-6	2	-1	7	-2
CC(C)NC(=O)C(=O)NNC(=O)CCc1ccccc1	9	2	2	-6	0
CC1(C(=O)NS(=O)(=O)C2CC2)CCCN(C(=O)/C=C/c2ccccc2)C1 (stereo unspecified)	x	x	-1	x	x
CCOC(=O)N1CCN(C(=O)CC(C(=O)N2CCc3ccccc32)n2ccnc2)CC1 (stereo unspecified)	x	63*	-2	83*	2

Source: PubChem BioAssay (several laboratories)
